Measurements: ChEMBL document CHEMBL1148973, “Bioactive friedolanostanes and 11(10-->8)-abeolanostanes from the bark of Garcinia speciosa” (2004)

Tests used:
Type in all cases: functional
MCF7 [1] = test: Induction of apoptosis in human MCF7 cells assessed as fragmentation of genomic DNA at 19.2 uM after 48 hrs by TUNEL assay
Summary of the method: (§1)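 MCF-7 cells were seeded at 1.5 × 10^5 cells/mL, grown 24 h at 37°, then exposed continuously for 48 h. Adherent and floating cells were harvested by trypsinisation, cytospun onto slides and fixed in 4% paraformaldehyde for 1 h at room temperature. DNA fragmentation was detected by fluorescein TUNEL with DAPI counterstain under fluorescence microscopy. Apoptotic percentage came from ≥400 cells over ≥5 random fields. Controls were untreated cells and 40 nM doxorubicin.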

SF-268 = test: Cytotoxicity against human SF268 cells after 48 hrs by SRB assay; details: SF-268, 48 h
Summary of the method: (§2)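 SRB growth-inhibition assay following the NCI screen protocol. Cells were kept adherent in RPMI-1640 with 5% heat-inactivated FBS and 2 mM glutamine at 37 °C under 5% CO2. Plating density was 1.5 × 10^5 cells/mL for MCF-7 and SF-268 and 7.5 × 10^4 cells/mL for NCI-H-460. Cells attached overnight, then received five concentrations (top 100 µM) for 48 h. Cells were fixed in situ, stained with SRB and the bound dye solubilised. GI50 was taken from dose-response curves. Doxorubicin served as positive control.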

MCF7 [2] = test: Cytotoxicity against human MCF7 cells after 48 hrs by SRB assay; details: MCF7, 48 h; summary of the method: as §2
NCI-H460 = test: Cytotoxicity against human NCI-H460 cells after 48 hrs by SRB assay; details: NCI-H460, 48 h; summary of the method: as §2
MCF7 [3] = test: Induction of apoptosis in human MCF7 cells assessed as fragmentation of genomic DNA at 15.5 uM after 48 hrs by TUNEL assay; summary of the method: as §1
MCF7 [4] = test: Induction of apoptosis in human MCF7 cells assessed as fragmentation of genomic DNA at 19.4 uM after 48 hrs by TUNEL assay; summary of the method: as §1
MCF7 [5] = test: Induction of apoptosis in human MCF7 cells assessed as fragmentation of genomic DNA at 15.3 uM after 48 hrs by TUNEL assay; summary of the method: as §1
MCF7 [6] = test: Induction of apoptosis in human MCF7 cells assessed as fragmentation of genomic DNA at 26 uM after 48 hrs by TUNEL assay; summary of the method: as §1
MCF7 [7] = test: Induction of apoptosis in human MCF7 cells assessed as fragmentation of genomic DNA at 0.043 uM after 48 hrs by TUNEL assay
MCF7 [8] = test: Induction of apoptosis in human MCF7 cells assessed as fragmentation of genomic DNA at 22.3 uM after 48 hrs by TUNEL assay; summary of the method: as §1

**Q.** Which results are given for `COC(=O)/C(C)=C/[C@H]1C[C@@H](C)[C@]2(C)[C@@H](C=C3C4=C(CC[C@]32C)[C@@]2(C)CC[C@@H](O)C(C)(C)[C@@H]2CC4)O1`?
**A.** Activity (MCF7 [1]): 2.97%; GI50 (SF-268): 29.7 µM; GI50 (MCF7 [2]): 19.2 µM; GI50 (NCI-H460): 30.4 µM

**Q.** How did the GI50 (SF-268) turn out when `CC(=O)O[C@H]1CC[C@]2(C)C3=CC[C@]4(C)C([C@H](C)CC(=O)C[C@H](C)C(=O)O)=CC[C@@]4(C)[C@@H]3CC[C@H]2C1(C)C` was run?
**A.** 30.6 µM

**Q.** What about the GI50 (MCF7 [2]) of the same molecule?
**A.** 15.5 µM

**Q.** And the GI50 (NCI-H460)?
**A.** 22.1 µM

**Q.** What about the Activity (MCF7 [3]) of the same molecule?
**A.** 5.33%

**Q.** `C[C@H](CC(=O)C[C@H](C)C(=O)O)C1=CC[C@@]2(C)[C@@H]3CC[C@H]4C(C)(C)[C@H](O)CC[C@]4(C)C3=CC[C@]12C` was tested. Which GI50 (SF-268) did it give?
**A.** 34.8 µM

**Q.** And the GI50 (MCF7 [2])?
**A.** 19.4 µM

**Q.** What about the GI50 (NCI-H460) of the same molecule?
**A.** 36.9 µM

**Q.** What about the Activity (MCF7 [4]) of the same molecule?
**A.** 2.34%

**Q.** What does the source list for `COC(=O)/C(C)=C/[C@H]1C[C@@H](C)[C@]2(C)[C@@H](C=C3C4=C(CC[C@]32C)[C@@]2(C)CC[C@@H](OC(C)=O)C(C)(C)[C@@H]2CC4)O1`?
**A.** Activity (MCF7 [5]): 23.54%; GI50 (SF-268): 28.6 µM; GI50 (MCF7 [2]): 15.3 µM; GI50 (NCI-H460): 34.4 µM

**Q.** For `COC(=O)/C(C)=C/[C@H](O)C[C@@H](C)[C@]1(C)CC(=O)C2=C3CC[C@H]4C(C)(C)[C@H](O)CC[C@]4(C)[C@H]3CC[C@]21C`, which GI50 (SF-268) is on record?
**A.** 44.7 µM

**Q.** And the GI50 (MCF7 [2])?
**A.** 26 µM

**Q.** What about the GI50 (NCI-H460) of the same molecule?
**A.** 42.7 µM

**Q.** What about the Activity (MCF7 [6]) of the same molecule?
**A.** 26.36%

**Q.** For `C/C(=C\CC[C@@H](C)[C@@]1(C)C[C@H]2O[C@]23[C@]1(C)CCC(=O)[C@@]31CC[C@H]2C(C)(C)[C@@H](O)CC[C@@]21C)C(=O)O`, which GI50 (SF-268) is on record?
**A.** 86.4 µM

**Q.** And the GI50 (MCF7 [2])?
**A.** 63.8 µM

**Q.** And the GI50 (NCI-H460)?
**A.** 68.6 µM

**Q.** For `COC(=O)[C@@H](C)CC(=O)C[C@@H](C)C1=CC[C@@]2(C)[C@@H]3CC[C@H]4C(C)(C)[C@@H](O)CC[C@]4(C)C3=CC[C@]12C`, which GI50 (SF-268) is on record?
**A.** > 100 µM

**Q.** And the GI50 (MCF7 [2])?
**A.** > 100 µM

**Q.** And the GI50 (NCI-H460)?
**A.** > 100 µM

**Q.** Which results are given for `C/C(=C\C=C/[C@@H](C)[C@@]1(C)C[C@H]2O[C@]23[C@]1(C)CCC(=O)[C@@]31CC[C@H]2C(C)(C)[C@@H](O)CC[C@@]21C)C(=O)O`?
**A.** GI50 (SF-268): 95.7 µM; GI50 (MCF7 [2]): 69.6 µM; GI50 (NCI-H460): 70.3 µM

**Q.** Which results are given for `COc1cccc2c1C(=O)c1c(O)c3c(c(O)c1C2=O)C[C@@](O)(C(=O)CO)C[C@@H]3O[C@H]1C[C@H](N)[C@H](O)[C@H](C)O1` [DOXORUBICIN]?
**A.** GI50 (SF-268): 0.093 µM; GI50 (MCF7 [2]): 0.043 µM; GI50 (NCI-H460): 0.094 µM; Activity (MCF7 [7]): 26.02%

**Q.** For `COC(=O)/C(C)=C/[C@H](O)C[C@@H](C)[C@]1(C)CC=C2C3=C(CC[C@]21C)[C@@]1(C)CC[C@@H](O)C(C)(C)[C@@H]1CC3` [GARCIHOMBRONANES C], which Activity (MCF7 [8]) is on record?
**A.** 17.36%

**Q.** What about the GI50 (SF-268) of the same molecule?
**A.** 38.6 µM

**Q.** What about the GI50 (MCF7 [2]) of the same molecule?
**A.** 22.3 µM

**Q.** And the GI50 (NCI-H460)?
**A.** 37.9 µM
